Assays:
MT4 [1] = experiment: Dose required to reduce the viability of mock-infected cells by 50%; format: functional; settings: Homo sapiens
How it was run: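 Mock-infected MT-4 cells (1×10^4 per well) were exposed to compound dilutions in parallel with the antiviral assay. After 4 days at 37 °C, viability was measured by MTT. CC50 is the dose reducing viable cell number by 50%.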

MT4 [2] = experiment: Dose required to achieve 50% protection of MT-4 cells from the HIV-1 induced cytopathogenicity in HIV-1 infected MT-4 cells; settings: Homo sapiens
[3] = test system: Human immunodeficiency virus type 1; experiment: Selectivity index is the ratio of CC50 to EC50; settings: Human immunodeficiency virus 1

Oc1cc(-c2ccccc2)nc(SC2CCCC2)n1
CC50 (MT4 [1]): > 300 µM | EC50 (MT4 [2]): > 300 µM

Cc1c(O)nc(SC2CCCCC2)nc1CSc1ccccc1
CC50 (MT4 [1]): > 300 µM | EC50 (MT4 [2]): 150 µM | Ratio [3]: > 2

CCC(C)Sc1nc(O)cc(CSc2ccccc2)n1 (stereo unspecified)
CC50 (MT4 [1]): 288 µM | EC50 (MT4 [2]): 53 µM | Ratio [3]: 5.4

CCC(C)Sc1nc(SC2CCCCC2)nc(Cc2cccc(C)c2)c1C (stereo unspecified)
CC50 (MT4 [1]): > 300 µM | EC50 (MT4 [2]): > 300 µM

Cc1cccc(Cc2nc(SC3CCCCC3)ncc2C)c1
CC50 (MT4 [1]): 128 µM | EC50 (MT4 [2]): > 128 µM

Cc1c(O)nc(S)nc1CSc1ccccc1
CC50 (MT4 [1]): > 300 µM | EC50 (MT4 [2]): > 300 µM

CCC(C)Sc1nc(O)cc(-c2ccccc2)n1 (stereo unspecified)
CC50 (MT4 [1]): > 300 µM | EC50 (MT4 [2]): > 300 µM

Cc1cccc(Cc2nc(SC3CCCCC3)nc(S)c2C)c1
CC50 (MT4 [1]): 176 µM | EC50 (MT4 [2]): 14.6 µM | Ratio [3]: 12

Cc1c(O)nc(SC2CCCC2)nc1Cc1ccc2ccccc2c1
CC50 (MT4 [1]): > 300 µM | EC50 (MT4 [2]): 15 µM | Ratio [3]: > 20

Oc1cc(-c2ccccc2)nc(SC2CCCCC2)n1
CC50 (MT4 [1]): > 300 µM | EC50 (MT4 [2]): > 300 µM

Cc1nc(SC2CCCC2)nc(O)c1Cc1ccccc1
CC50 (MT4 [1]): > 300 µM | EC50 (MT4 [2]): > 300 µM

Oc1cc(CSc2ccccc2)nc(S)n1
CC50 (MT4 [1]): > 300 µM | EC50 (MT4 [2]): > 300 µM

Cc1c(O)nc(SC2CCCCC2)nc1Cc1ccc2ccccc2c1
CC50 (MT4 [1]): > 300 µM | EC50 (MT4 [2]): 125 µM | Ratio [3]: > 2.4

CCC(C)Sc1nc(C)c(Cc2ccccc2)c(O)n1 (stereo unspecified)
CC50 (MT4 [1]): > 300 µM | EC50 (MT4 [2]): > 300 µM

Oc1cc(COc2ccccc2)nc(S)n1
CC50 (MT4 [1]): > 300 µM | EC50 (MT4 [2]): > 300 µM

CCC(C)Sc1nc(O)cc(COc2ccccc2)n1 (stereo unspecified)
CC50 (MT4 [1]): > 300 µM | EC50 (MT4 [2]): 52 µM | Ratio [3]: > 6

CCCc1cc(O)nc(SC(C)CC)n1 (stereo unspecified)
CC50 (MT4 [1]): 246 µM | EC50 (MT4 [2]): > 246 µM

Cc1c(O)nc(S)nc1CCc1ccccc1
CC50 (MT4 [1]): > 300 µM | EC50 (MT4 [2]): > 300 µM

Cc1cccc(Cc2nc(SC3CCCCC3)nc(Cl)c2C)c1
CC50 (MT4 [1]): 133 µM | EC50 (MT4 [2]): > 133 µM

Cc1c(O)nc(SC2CCCCC2)nc1Cc1cccc2ccccc12
CC50 (MT4 [1]): > 300 µM | EC50 (MT4 [2]): 63 µM | Ratio [3]: > 4.7

Cc1cccc(Cc2nc(SC3CCCC3)nc(O)c2C)c1
CC50 (MT4 [1]): > 300 µM | Ratio [3]: > 500

Cc1c(O)nc(S)nc1Cc1ccc2ccccc2c1
CC50 (MT4 [1]): 91 µM | EC50 (MT4 [2]): > 91 µM

CCC(C)Sc1nc(O)c(C)c(-c2ccccc2)n1 (stereo unspecified)
CC50 (MT4 [1]): 126 µM | EC50 (MT4 [2]): > 126 µM

Oc1cc(Cc2cccc3ccccc23)nc(S)n1
CC50 (MT4 [1]): > 300 µM | EC50 (MT4 [2]): > 300 µM

CCC(CC)Sc1nc(O)cc(Cc2cccc3ccccc23)n1
CC50 (MT4 [1]): 200 µM | EC50 (MT4 [2]): 4 µM | Ratio [3]: 50

CCCc1cc(O)nc(SC2CCCCC2)n1
CC50 (MT4 [1]): 210 µM | EC50 (MT4 [2]): > 210 µM

Cc1cccc(Cc2nc(SC3CCCCC3)nc(N)c2C)c1
CC50 (MT4 [1]): > 200 µM | EC50 (MT4 [2]): > 200 µM

Oc1cc(Cc2ccc3ccccc3c2)nc(S)n1
CC50 (MT4 [1]): > 300 µM | EC50 (MT4 [2]): > 300 µM

Cc1c(O)nc(SC2CCCCC2)nc1-c1ccccc1
CC50 (MT4 [1]): > 300 µM | EC50 (MT4 [2]): > 300 µM

Cc1nc(SC2CCCCC2)nc(O)c1Cc1ccccc1
CC50 (MT4 [1]): > 300 µM | EC50 (MT4 [2]): > 300 µM

CCCCCCCCCCCSc1nc(O)cc(Cc2cccc3ccccc23)n1
CC50 (MT4 [1]): > 300 µM | EC50 (MT4 [2]): > 300 µM

CCC(C)Sc1nc(O)c(C)c(Cc2cccc(C)c2)n1 (stereo unspecified)
CC50 (MT4 [1]): 100 µM | Ratio [3]: 100

Cc1c(O)nc(S)nc1COc1ccccc1
CC50 (MT4 [1]): > 300 µM | EC50 (MT4 [2]): > 300 µM

Cc1cccc(Cc2nc(SC3CCCCC3)n(C)c(=O)c2C)c1
CC50 (MT4 [1]): 44 µM | EC50 (MT4 [2]): > 44 µM

COc1nc(SC2CCCCC2)nc(Cc2cccc(C)c2)c1C
CC50 (MT4 [1]): > 300 µM | EC50 (MT4 [2]): > 300 µM

Cc1c(O)nc(SC2CCCC2)nc1-c1ccccc1
CC50 (MT4 [1]): 175 µM | EC50 (MT4 [2]): > 175 µM

Oc1cc(COc2ccccc2)nc(SC2CCCCC2)n1
CC50 (MT4 [1]): > 300 µM | EC50 (MT4 [2]): > 300 µM

Cc1cccc(Cc2nc(SC3CCCCC3)nc(N/N=C(/N)S)c2C)c1
CC50 (MT4 [1]): 24 µM | EC50 (MT4 [2]): > 24 µM

Cc1c(O)nc(S)nc1Cc1cccc2ccccc12
CC50 (MT4 [1]): 145 µM | EC50 (MT4 [2]): > 145 µM

— ChEMBL document CHEMBL1130025, “Dihydro(alkylthio)(naphthylmethyl)oxopyrimidines: novel non-nucleoside reverse transcriptase inhibitors of the S-DABO series” (J Med Chem, 1997)
